Consider three compounds from ChEMBL document CHEMBL1240328, “Selective compounds define Hsp90 as a major inhibitor of apoptosis in small-cell lung cancer” (Nat Chem Biol, 2007).

In experiment [1] the target is RAC-alpha serine/threonine-protein kinase (Homo sapiens) (UniProt P31749). As to conditions: NCI-H526, 50 uM.
Experiment [2] deals with Heat shock protein HSP 90-beta (Homo sapiens) (UniProt P08238). Briefly: Inhibition of HSP90-mediated antiapoptotic activity in human NCI-H526 cells assessed as induction of Akt degradation at 50 uM after 24 hrs by Western blot analysis. Type of experiment: cell-based. For orientation: In western blotting, separated proteins are transferred to a membrane and probed.
Chain of Heat shock protein HSP 90-beta (Homo sapiens) (P08238 whole entry): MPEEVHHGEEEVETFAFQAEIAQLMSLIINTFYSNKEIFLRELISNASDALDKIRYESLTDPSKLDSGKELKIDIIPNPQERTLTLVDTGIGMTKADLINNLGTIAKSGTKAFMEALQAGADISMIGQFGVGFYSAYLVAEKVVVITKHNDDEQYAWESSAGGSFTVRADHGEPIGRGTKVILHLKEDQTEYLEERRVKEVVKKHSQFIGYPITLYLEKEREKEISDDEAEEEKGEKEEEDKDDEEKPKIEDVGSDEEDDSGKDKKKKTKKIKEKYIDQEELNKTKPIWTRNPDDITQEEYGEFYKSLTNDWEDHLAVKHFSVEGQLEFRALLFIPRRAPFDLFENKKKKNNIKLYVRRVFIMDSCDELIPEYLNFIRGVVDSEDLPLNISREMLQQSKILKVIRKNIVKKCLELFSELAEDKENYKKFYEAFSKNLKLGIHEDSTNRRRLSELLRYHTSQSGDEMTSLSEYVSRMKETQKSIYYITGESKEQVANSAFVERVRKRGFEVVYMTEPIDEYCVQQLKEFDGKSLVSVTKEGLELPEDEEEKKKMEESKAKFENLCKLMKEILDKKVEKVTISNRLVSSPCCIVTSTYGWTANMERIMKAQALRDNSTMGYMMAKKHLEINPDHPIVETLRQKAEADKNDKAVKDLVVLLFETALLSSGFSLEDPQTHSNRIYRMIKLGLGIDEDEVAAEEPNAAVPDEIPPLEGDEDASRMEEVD
For experiment [3] the target is unchanged. The experiment in a line: Inhibition of HSP90-mediated antiapoptotic activity in human NCI-H526 cells assessed as reduction in BAD phosphorylation at 50 uM after 24 hrs by Western blot analysis. In kind it is cell-based.
For experiment [4] the target is unchanged. Briefly: Inhibition of HSP90-mediated antiapoptotic activity in human SKBR3 cells assessed as induction of cell growth arrest at 50 uM after 24 hrs by propidium iodide staining-based flow cytometry. As to conditions: SK-BR-3. (Flow cytometry measures light scatter and fluorescence of single cells or particles in a stream.)
For experiment [5] the target is unchanged. Briefly: Inhibition of HSP90-mediated antiapoptotic activity in human MCF7 cells assessed as induction of cell growth arrest at 50 uM after 24 hrs by propidium iodide staining-based flow cytometry.
Experiment [6] has the same target. Briefly: Inhibition of HSP90-mediated antiapoptotic activity in human SKBR3 cells assessed as induction of PARP cleavage at 50 uM after 24 hrs by Western blot analysis. As to conditions: SK-BR-3. In kind it is cell-based. In short, it runs like this: (§1)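 SKBr3 cells at 60–70% confluence were exposed to drug or DMSO vehicle. Lysis was in 50 mM Tris pH 7.4, 150 mM NaCl, 1% NP-40, with protein measured by BCA. Lysates of 20–100 µg were run on SDS-PAGE, blotted to nitrocellulose, probed with primary antibodies and detected with a peroxidase-conjugated secondary (1:5,000). Loading was checked with β-actin or PI(3)K p85.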

Experiment [7] has the same target. Briefly: Inhibition of HSP90-mediated antiapoptotic activity in human SKBR3 cells assessed as induction of caspase-3 cleavage at 400 uM after 24 hrs by Western blot analysis. In kind it is cell-based. As to conditions: SK-BR-3. The procedure, abridged:
as §1

The target is the same in experiment [8]. Briefly: Inhibition of HSP90-mediated antiapoptotic activity in human MCF7 cells assessed as induction of caspase-3 cleavage at 50 uM after 24 hrs by Western blot analysis. In kind it is cell-based.
The target is the same in experiment [9]. The experiment in a line: Inhibition of HSP90-mediated antiapoptotic activity in human MCF7 cells assessed as induction of caspase-9 cleavage at 50 uM after 24 hrs by Western blot analysis. Type of experiment: cell-based.
Experiment [10] shares this target. The experiment in a line: Inhibition of HSP90-mediated antiapoptotic activity in human MCF7 cells assessed as induction of PARP cleavage at 50 uM after 24 hrs by Western blot analysis. In kind it is cell-based.
Experiment [11] relates to SK-BR-3. The experiment in a line: Inhibition of HSP70-mediated antiapoptotic activity in human SKBR3 cells assessed as induction of cell growth arrest after 72 hrs by propidium iodide staining-based flow cytometry.
Experiment [12] has as its system SK-BR-3. Briefly: Inhibition of HSP70-mediated antiapoptotic activity in human SKBR3 cells assessed as increase in caspase-3 activity after 24 hrs by Western blot analysis. In kind it is cell-based.
Experiment [13] has as its system SK-BR-3. Briefly: Inhibition of HSP70-mediated antiapoptotic activity in human SKBR3 cells assessed as induction of caspase-3 cleavage after 24 hrs by Western blot analysis. In kind it is cell-based. The procedure, abridged: (§2)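 SKBr3 cells were treated for 24 h. Lysates were probed by western blot for caspase-3 and PARP cleavage. Apaf-1 complexes were pulled down with Apaf-1 antibody (with control IgG) and immunoblotted.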

For experiment [14], the system named is SK-BR-3. Briefly: Inhibition of HSP70-mediated antiapoptotic activity in human SKBR3 cells assessed as induction of PARP cleavage after 24 hrs by Western blot analysis. Type of experiment: cell-based. The procedure, abridged:
as §2

For experiment [15], the system named is SK-BR-3. Briefly: Inhibition of HSP70-mediated antiapoptotic activity in human SKBR3 cells assessed as release of Apaf-1 from chaperon complex after 24 hrs by Western blot analysis. Type of experiment: cell-based. The procedure, abridged: as §2
Experiment [16] has as its system NCI-H526. The experiment in a line: Inhibition of HSP70-mediated antiapoptotic activity in human NCI-H526 cells assessed as induction of caspase-3 cleavage after 24 hrs by Western blot analysis. Type of experiment: cell-based. The procedure, abridged: (§3)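 NCI-H526 cells were treated for 24 h. PARP and caspase-3 cleavage were read by western blot of lysates in Tris/NaCl/NP-40 buffer. Apaf-1 complexes were immunoprecipitated with Apaf-1 antibody, using control IgG, then blotted.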

In experiment [17] the test system is NCI-H526. The experiment in a line: Inhibition of HSP70-mediated antiapoptotic activity in human NCI-H526 cells assessed as induction of PARP cleavage after 24 hrs by Western blot analysis. In kind it is cell-based. In short, it runs like this: as §3
For experiment [18], the system named is NCI-H526. The experiment in a line: Inhibition of HSP70-mediated antiapoptotic activity in human NCI-H526 cells assessed as release of Apaf-1 from chaperon complex after 24 hrs by Western blot analysis. In kind it is cell-based. The procedure, abridged: as §3
For experiment [19], the target named is Heat shock protein HSP 90-beta (Homo sapiens) (UniProt P08238). The experiment in a line: Inhibition of HSP90-mediated antiapoptotic activity in human SKBR3 cells assessed as induction of caspase-3 cleavage at 200 uM after 24 hrs by Western blot analysis. Type of experiment: cell-based. As to conditions: SK-BR-3. In short, it runs like this:
(§4)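 SKBr3 breast cancer cells at 60–70% confluence treated 24 h with compound or DMSO vehicle. Lysates in 50 mM Tris pH 7.4, 150 mM NaCl, 1% NP-40, quantified by BCA. 20–100 µg resolved by SDS-PAGE, blotted to nitrocellulose and probed for cleaved caspase-3, caspase-9 and PARP, using 1:5,000 peroxidase secondary. β-actin or PI(3)K p85 served as loading control.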

Experiment [20] has the same target. Briefly: Inhibition of HSP90-mediated antiapoptotic activity in human SKBR3 cells assessed as induction of caspase-9 cleavage at 200 uM after 24 hrs by Western blot analysis. In kind it is cell-based. As to conditions: SK-BR-3. In short, it runs like this:
as §4

Experiment [21] has the same target. Briefly: Inhibition of HSP90-mediated antiapoptotic activity in human SKBR3 cells assessed as induction of PARP cleavage at 200 uM after 24 hrs by Western blot analysis. Type of experiment: cell-based. The following applies: SK-BR-3. In short, it runs like this:
as §4

The target is the same in experiment [22]. The experiment in a line: Inhibition of HSP90-mediated antiapoptotic activity in human MCF7 cells assessed as induction of caspase-3 cleavage at 200 uM after 24 hrs by Western blot analysis. In kind it is cell-based.
Experiment [23] shares this target. Briefly: Inhibition of HSP90-mediated antiapoptotic activity in human MCF7 cells assessed as induction of caspase-9 cleavage at 200 uM after 24 hrs by Western blot analysis. Type of experiment: cell-based.
Experiment [24] shares this target. The experiment in a line: Inhibition of HSP90-mediated antiapoptotic activity in human MCF7 cells assessed as induction of PARP cleavage at 200 uM after 24 hrs by Western blot analysis. Type of experiment: cell-based.

Calls of active or inactive are those of the source. No cut-off for these calls is given here.

Chain of RAC-alpha serine/threonine-protein kinase (Homo sapiens) (P31749 whole entry): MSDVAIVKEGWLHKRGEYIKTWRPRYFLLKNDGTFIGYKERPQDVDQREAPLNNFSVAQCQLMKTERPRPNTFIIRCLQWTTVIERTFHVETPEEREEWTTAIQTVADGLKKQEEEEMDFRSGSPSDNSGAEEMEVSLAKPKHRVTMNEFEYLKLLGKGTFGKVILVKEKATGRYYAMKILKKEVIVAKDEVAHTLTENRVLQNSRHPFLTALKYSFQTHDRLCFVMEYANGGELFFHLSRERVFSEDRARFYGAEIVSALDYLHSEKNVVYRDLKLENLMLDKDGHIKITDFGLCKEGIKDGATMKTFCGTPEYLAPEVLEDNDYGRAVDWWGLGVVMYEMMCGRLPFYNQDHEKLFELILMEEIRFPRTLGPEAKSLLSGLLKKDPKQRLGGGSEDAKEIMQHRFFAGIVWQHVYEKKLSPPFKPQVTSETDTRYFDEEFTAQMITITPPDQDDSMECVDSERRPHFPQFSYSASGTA

On to `O=c1[nH]c2ccccc2n1C1CCN(Cc2ccc(-c3nc4cc5[nH]cnc5cc4nc3-c3ccccc3)cc2)CC1`, for which the inhibition entry in experiment [1] is “Active”.

Take `CCCCCCN(C(=O)CCCCCN1C(=O)NC(c2ccc(-c3ccccc3)cc2)C(C(=O)OCc2ccccc2)=C1C)C(C(=O)NCCCC)c1ccc(OCC(=O)OC)c(C(=O)OC)c1` (stereo unspecified): the result in experiment [2], in [4], in [5], in experiment [6], in experiment [7] and in experiment [8] was Active. Besides, the outcome in [9] and in experiment [10] was Active. In addition, the inhibition entry in experiment [3], in experiment [11], in experiment [12], in experiment [13] and in experiment [14] was “Active” each time. Moreover, the inhibition result in experiment [15], in [16], in experiment [17] and in experiment [18] was “inactive” in each case.

As to `O=c1c(O)c(-c2ccc(O)c(O)c2)oc2cc(O)cc(O)c12`, the outcome in [19], in experiment [20], in [21], in experiment [22], in experiment [23] and in [24] was inactive. Besides, the inhibition entry in [11], in experiment [12], in experiment [13] and in experiment [14] was “Active” each time. In addition, the inhibition entry in experiment [16], in [17] and in experiment [18] was “inactive” throughout.
